Measurements: ChEMBL document CHEMBL1123601, “Enantiomers of 1-ethyl-7-[3-[(ethylamino)methyl]-1-pyrrolidinyl]-6,8-difluoro-1,4- dihydro-4-oxo-3-quinoline-carboxylic acid: preparation and biological activity” (J Med Chem, 1987)
Values after ≈ are worked out from the molar mass of the structure shown.

How the values were obtained:
Assay type in all cases: functional
Escherichia coli [1] = assay: Concentration of compound needed to produce linear DNA at an intensity relative to oxolinic acid at 10 ug/mL was measured on Escherichia coli for gyrase-drug induced cleavage,.
Summary of the method: (§1)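 DNA gyrase from E. coli H560 cells. Endpoint is the minimum drug concentration (µg/mL) that converts closed circular DNA to linear DNA, through denaturation of the drug–gyrase–DNA complex, at an intensity relative to oxolinic acid at 10 µg/mL. Linear DNA is resolved by gel electrophoresis and stained with ethidium bromide. Runs in duplicate or triplicate; error of one serial dilution.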

Escherichia coli [2] = assay: Dose required to protect 50% of mice from lethal infection was measured on Escherichia coli vogel(peroral administration); settings: po, read-out: PD50
Summary of the method: (§2)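 Female CD-1 mice (18-22 g) were challenged intraperitoneally with about 100 median lethal doses of E. coli in 5% hog gastric mucin. Single doses were given at challenge in a twofold rising series, subcutaneously as an aqueous solution or orally by gavage in 5% gum acacia. Groups of 8 mice per dose were used. PD50 was estimated from survival by log probit, with experiments run in duplicate.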

Escherichia coli [3] = assay: Dose required to protect 50% of mice from lethal infection was measured on Escherichia coli vogel (subcutaneously); settings: sc, read-out: PD50; summary of the method: as §2
Enterobacter cloacae = assay: Minimum inhibitory concentration (MIC) of compound was measured on Enterobacter cloacae HA 2646(gram negative organism)
Summary of the method: (§3)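 MICs (µg/mL) by standard microdilution (microtitration), with the enantiomers tested side by side with racemate across the organism panel. Aqueous stocks made up in 0.1 N NaOH or KOH. Performed in duplicate or triplicate; error of one serial dilution.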

Escherichia coli [4] = assay: Minimum concentration of compound needed to produce linear DNA at an intensity relative to oxolinic acid at 10 ug/mL was measured on Escherichia coli for gyrase-drug induced cleavage.; summary of the method: as §1
Escherichia coli [5] = assay: Minimum inhibitory concentration (MIC) of compound was measured on Escherichia coli H560 (gram negative organism); summary of the method: as §3
Escherichia coli [6] = assay: Minimum inhibitory concentration (MIC) of compound was measured on Escherichia coli Vogel(gram negative organism); summary of the method: as §3
Klebsiella pneumoniae = assay: Minimum inhibitory concentration (MIC) of compound was measured on Klebsiella pneumoniae MGH-2(gram negative organism); summary of the method: as §3
Pseudomonas aeruginosa = assay: Minimum inhibitory concentration (MIC) of compound was measured on Pseudomonas aeruginosa UI-18(gram negative organism); summary of the method: as §3
Providencia rettgeri = assay: Minimum inhibitory concentration (MIC) of compound was measured on Providencia rettgeri H1771 (gram negative organism); summary of the method: as §3
Staphylococcus aureus [7] = assay: Minimum inhibitory concentration (MIC) of compound was measured on Staphylococcus aureus H228 (gram positive organism); summary of the method: as §3
Staphylococcus aureus [8] = assay: Minimum inhibitory concentration (MIC) of compound was measured on Staphylococcus aureus UC-76(gram positive organism); summary of the method: as §3
Streptococcus pyogenes [9] = assay: Minimum inhibitory concentration (MIC) of compound was measured on Streptococcus pyogenes C203 (gram positive organism); summary of the method: as §3
Streptococcus pyogenes [10] = assay: Dose required to protect 50% of mice from lethal infection was measured on Streptococcus pyogenes C203 (p.o. administration); settings: po, read-out: PD50
Summary of the method: (§4)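 The lethal systemic infection in female CD-1 mice (18-22 g) was an intraperitoneal challenge of about 100 median lethal doses. Compound was given once at challenge in twofold rising doses, subcutaneously as an aqueous solution or orally by gavage in 5% gum acacia. PD50 was estimated by log probit from survival of groups of 8 mice, with experiments run in duplicate.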

Streptococcus pyogenes [11] = assay: Dose required to protect 50% of mice from lethal infection was measured on Streptococcus pyogenes C203 (s.c.); settings: sc, read-out: PD50; summary of the method: as §4
Enterococcus faecalis = assay: Minimum inhibitory concentration (MIC) of compound was measured on Streptococcus faecalis MGH-2(gram positive organism); summary of the method: as §3
Streptococcus pneumoniae [12] = assay: Dose required to protect 50% of mice from lethal infection was measured on Streptococcus pneumoniae SV-1(peroral administration); settings: po, read-out: PD50
Summary of the method: (§5)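 Female CD-1 mice (18-22 g) received an intraperitoneal challenge of about 100 median lethal doses of S. pneumoniae in tryptic soy broth. A single dose was given at challenge in a twofold rising series, subcutaneously in aqueous solution or by oral gavage in 5% gum acacia. Survival of 8 mice per dose gave PD50 by log probit, with experiments run in duplicate.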

Streptococcus pneumoniae [13] = assay: Dose required to protect 50% of mice from lethal infection was measured on Streptococcus pneumoniae SV-1 (subcutaneously); settings: sc, read-out: PD50; summary of the method: as §5
Streptococcus pneumoniae [14] = assay: Minimum inhibitory concentration (MIC) of compound was measured on Streptococcus pneumoniae SV-1(gram positive organism); summary of the method: as §3

In the case of `CCn1cc(C(=O)O)c(=O)c2cc(F)c(N3CCNCC3)cc21` [NORFLOXACIN], the IC50 (Escherichia coli [1]) is reported as 5.5 µg/mL (≈ 17.2 µM), the ED50 (Escherichia coli [2]) is reported as 1 mg/kg and the ED50 (Escherichia coli [3]) is reported as 0.7 mg/kg. The MIC (Enterobacter cloacae) was 0.1 µg/mL (≈ 0.313 µM), the Concentration (Escherichia coli [4]) was 1 µg/mL and the MIC (Escherichia coli [5]) was 0.1 µg/mL (≈ 0.313 µM). The MIC (Escherichia coli [6]) was 0.025 µg/mL (≈ 0.0783 µM), the MIC (Klebsiella pneumoniae) was 0.05 µg/mL (≈ 0.157 µM) and the MIC (Pseudomonas aeruginosa) was 0.2 µg/mL (≈ 0.626 µM). It also gave an MIC (Providencia rettgeri) of 0.025 µg/mL (≈ 0.0783 µM), an MIC (Staphylococcus aureus [7]) of 0.8 µg/mL (≈ 2.51 µM) and an MIC (Staphylococcus aureus [8]) of 0.05 µg/mL (≈ 0.157 µM). The MIC (Streptococcus pyogenes [9]) was 0.8 µg/mL (≈ 2.51 µM), the ED50 (Streptococcus pyogenes [10]) was over 100 mg/kg and the ED50 (Streptococcus pyogenes [11]) was 45 mg/kg. It also gave an MIC (Enterococcus faecalis) of 1.6 µg/mL (≈ 5.01 µM), an ED50 (Streptococcus pneumoniae [12]) of 150 mg/kg and an ED50 (Streptococcus pneumoniae [13]) of over 100 mg/kg. It also gave an MIC (Streptococcus pneumoniae [14]) of 1.6 µg/mL (≈ 5.01 µM).
